Laboratory results reported in ChEMBL document CHEMBL1127486, “Design of cyclic deltorphins and dermenkephalins with a disulfide bridge leads to analogues with high selectivity for delta-opioid receptors” (J Med Chem, 1994).

Experiments:
[1] = molecular target: Mu-type opioid receptor (Cavia porcellus, UniProt P97266); test: In vitro inhibition of electrically evoked contractions in guinea pig ileum longitudinal muscle myenteric plexus; assay type: functional, tissue-based
In short: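 Longitudinal muscle–myenteric plexus strips from male Hartley guinea pigs (150–400 g) in 37 °C Krebs bicarbonate gassed with 95% O2/5% CO2. Transmural stimulation at 0.1 Hz, 0.4-ms pulses, supramaximal voltage. Bestatin, bacitracin and captopril added 3 min before cumulative peptide doses. Inhibition compares contraction height 3 min post-dose with the 1-min pre-dose mean.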

[2] = molecular target: Delta-type opioid receptor (Rattus norvegicus, UniProt P33533); test: Inhibition of [3H][p-Cl-Phe-][…] binding to rat brain homogenate delta-opioid receptor
In short: (§1)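 Whole brain membranes from male Sprague-Dawley rats, preincubated 30 min at 25 °C to remove endogenous opioids. Incubated 180 min at 25 °C with 0.75 nM [3H][p-ClPhe4]DPDPE (δ) or 0.5 nM [3H]CTOP (μ). Buffer was 50 mM Tris-HCl pH 7.4 with BSA, bacitracin, bestatin, captopril and toluenesulfonyl fluoride. Rapid filtration and scintillation counting. Duplicates, ≥3 experiments, nonlinear least-squares fit.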

[3] = molecular target: Mu-type opioid receptor (Rattus norvegicus, UniProt P33535); test: Inhibition of [3H]CTOP binding to rat brain homogenate mu-opioid receptor; in short: as §1
[4] = molecular target: Delta-type opioid receptor (Mus musculus, UniProt P32300); test: In vitro inhibition of electrically induced smooth muscle contractions of mouse vas deferens; assay type: functional, tissue-based
[5] = Selectivity ratio against guinea pig ileum and mouse vas deferens contractions; assay type: functional
[6] = molecular target: Delta-type opioid receptor (Mus musculus) (UniProt P32300); test: In vitro percentage inhibition of electrically induced smooth muscle contractions of mouse vas deferens after the administration at 6000 nM; assay type: functional
In short: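 Vasa deferentia from male ICR mice (25–30 g) in 37 °C magnesium-free Krebs bicarbonate gassed with 95% O2/5% CO2. Transmural stimulation at 0.1 Hz, 2.0-ms pulses, supramaximal voltage. Peptidase inhibitors (bestatin, bacitracin, captopril) given 3 min before peptide. Percent inhibition is the 1-min pre-dose mean contraction height against height 3 min after peptide. Run in duplicate, repeated two or three times.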

Delta-type opioid receptor (Mus musculus, UniProt P32300), sequence (P32300 whole entry): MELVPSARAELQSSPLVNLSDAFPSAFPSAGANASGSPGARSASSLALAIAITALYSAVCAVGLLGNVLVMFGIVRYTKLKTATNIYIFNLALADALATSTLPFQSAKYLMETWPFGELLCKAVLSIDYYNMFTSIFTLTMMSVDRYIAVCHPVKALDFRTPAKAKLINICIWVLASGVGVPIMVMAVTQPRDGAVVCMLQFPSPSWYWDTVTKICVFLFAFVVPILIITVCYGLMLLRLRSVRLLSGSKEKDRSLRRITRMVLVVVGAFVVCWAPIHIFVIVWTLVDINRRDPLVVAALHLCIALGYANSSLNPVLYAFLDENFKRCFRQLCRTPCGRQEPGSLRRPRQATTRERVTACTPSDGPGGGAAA
Mu-type opioid receptor (Cavia porcellus, UniProt P97266), sequence (P97266 whole entry): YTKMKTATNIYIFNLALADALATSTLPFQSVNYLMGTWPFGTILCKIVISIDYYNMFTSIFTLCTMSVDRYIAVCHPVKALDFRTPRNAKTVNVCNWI
Delta-type opioid receptor (Rattus norvegicus, UniProt P33533), sequence (P33533 whole entry): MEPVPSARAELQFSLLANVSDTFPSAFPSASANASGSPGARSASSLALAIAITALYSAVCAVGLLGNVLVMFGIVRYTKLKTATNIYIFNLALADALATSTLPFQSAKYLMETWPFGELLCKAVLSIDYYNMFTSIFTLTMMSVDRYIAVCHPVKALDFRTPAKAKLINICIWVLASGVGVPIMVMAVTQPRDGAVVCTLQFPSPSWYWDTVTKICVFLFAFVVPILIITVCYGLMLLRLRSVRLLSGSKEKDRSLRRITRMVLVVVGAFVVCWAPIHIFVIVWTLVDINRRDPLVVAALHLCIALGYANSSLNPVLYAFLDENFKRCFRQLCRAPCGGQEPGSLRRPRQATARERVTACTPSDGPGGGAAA
Mu-type opioid receptor (Rattus norvegicus, UniProt P33535), sequence (P33535 whole entry): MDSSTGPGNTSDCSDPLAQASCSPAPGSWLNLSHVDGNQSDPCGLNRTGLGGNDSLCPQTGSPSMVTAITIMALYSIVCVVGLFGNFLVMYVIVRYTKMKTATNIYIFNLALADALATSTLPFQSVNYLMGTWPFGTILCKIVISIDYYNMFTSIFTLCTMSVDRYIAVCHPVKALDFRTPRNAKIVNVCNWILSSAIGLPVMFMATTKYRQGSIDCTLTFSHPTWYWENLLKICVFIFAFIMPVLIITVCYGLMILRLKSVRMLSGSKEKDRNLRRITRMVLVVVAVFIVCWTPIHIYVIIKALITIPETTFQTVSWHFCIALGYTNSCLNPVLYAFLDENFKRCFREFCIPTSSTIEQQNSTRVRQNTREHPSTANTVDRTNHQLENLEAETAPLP
Delta-type opioid receptor (Mus musculus), sequence (P32300 whole entry): as the sequence (P32300 whole entry) above

| Structure (SMILES) | IC50 [1] | IC50 [2] | IC50 [3] | IC50 [4] | Selectivity [5] | inhibition [6] |
| --- | --- | --- | --- | --- | --- | --- |
| CC(C)[C@H](NC(=O)[C@@H]1NC(=O)[C@H](CC(=O)O)NC(=O)[C@H](Cc2ccccc2)NC(=O)[C@H](NC(=O)[C@@H](N)Cc2ccc(O)cc2)C(C)(C)SSC1(C)C)C(=O)NCC(N)=O [listing 1 of 2 here] | 5500 nM | 210 nM | 1200 nM | 920 nM | – | – |
| CC(C)[C@H](NC(=O)[C@@H]1NC(=O)[C@H](CC(=O)O)NC(=O)[C@H](Cc2ccccc2)NC(=O)[C@H](NC(=O)[C@@H](N)Cc2ccc(O)cc2)C(C)(C)SSC1(C)C)C(=O)NCC(N)=O [listing 2 of 2 here] | – | – | – | – | 6 | – |
| CC(C)[C@H](NC(=O)[C@H]1NC(=O)[C@H](CC(=O)O)NC(=O)[C@H](Cc2ccccc2)NC(=O)[C@H](NC(=O)[C@@H](N)Cc2ccc(O)cc2)CSSC1(C)C)C(=O)NCC(N)=O [listing 1 of 2 here] | 1100 nM | 2.2 nM | 3760 nM | 0.25 nM | – | – |
| CC(C)[C@H](NC(=O)[C@H]1NC(=O)[C@H](CC(=O)O)NC(=O)[C@H](Cc2ccccc2)NC(=O)[C@H](NC(=O)[C@@H](N)Cc2ccc(O)cc2)CSSC1(C)C)C(=O)NCC(N)=O [listing 2 of 2 here] | – | – | – | – | 4400 | – |
| CC(C)[C@H](NC(=O)[C@H]1NC(=O)[C@H](CC(=O)O)NC(=O)[C@H](Cc2ccccc2)NC(=O)[C@H](NC(=O)[C@@H](N)Cc2ccc(O)cc2)C(C)(C)SSC1(C)C)C(=O)NCC(N)=O [listing 1 of 2 here] | 68000 nM | 3.7 nM | 26000 nM | 6.3 nM | – | – |
| CC(C)[C@H](NC(=O)[C@H]1NC(=O)[C@H](CC(=O)O)NC(=O)[C@H](Cc2ccccc2)NC(=O)[C@H](NC(=O)[C@@H](N)Cc2ccc(O)cc2)C(C)(C)SSC1(C)C)C(=O)NCC(N)=O [listing 2 of 2 here] | – | – | – | – | 11000 | – |
| CC(C)[C@H](NC(=O)[C@@H]1CSSC[C@@H](NC(=O)[C@@H](N)Cc2ccc(O)cc2)C(=O)N[C@@H](Cc2ccccc2)C(=O)N[C@@H](CC(=O)O)C(=O)N1)C(=O)NCC(N)=O | – | – | – | – | 13 | – |
| CC(C)C(NC(=O)[C@H]1NC(=O)[C@H](CCC(=O)O)NC(=O)C(Cc2ccccc2)NC(=O)[C@H](NC(=O)[C@@H](N)Cc2ccc(O)cc2)C(C)(C)SSC1(C)C)C(=O)NCC(N)=O (single isomer, unassigned) | 7100 nM | 5.7 nM | 4900 nM | 2.24 nM | 3200 | – |
| CCCC[C@H](NC(=O)[C@H]1NC(=O)[C@H](Cc2c[nH]cn2)NC(=O)C(Cc2ccccc2)NC(=O)[C@H](NC(=O)[C@@H](N)Cc2ccc(O)cc2)C(C)(C)SSC1(C)C)C(=O)N[C@@H](CC(=O)O)C(=O)O (single isomer, unassigned) | 4500 nM | 5.11 nM | 1900 nM | – | <1.5 | 43.5% |
| CCCC[C@H](NC(=O)[C@H]1NC(=O)[C@H](CC(=O)O)NC(=O)C(Cc2ccccc2)NC(=O)[C@H](NC(=O)[C@@H](N)Cc2ccc(O)cc2)C(C)(C)SSC1(C)C)C(=O)NCC(N)=O (single isomer, unassigned) | 137000 nM | 4.83 nM | 54600 nM | 8.8 nM | 16000 | – |
| CC(C)C(NC(=O)[C@H]1NC(=O)[C@H](CO)NC(=O)C(Cc2ccccc2)NC(=O)[C@H](NC(=O)[C@@H](N)Cc2ccc(O)cc2)C(C)(C)SSC1(C)C)C(=O)NCC(N)=O (single isomer, unassigned) | 13500 nM | 10 nM | 3300 nM | 91.8 nM | 150 | – |
| CCCC[C@H](NC(=O)[C@H]1NC(=O)[C@H](Cc2c[nH]cn2)NC(=O)C(Cc2ccccc2)NC(=O)[C@H](NC(=O)[C@@H](N)Cc2ccc(O)cc2)C(C)(C)SSC1(C)C)C(=O)N[C@@H](CC(=O)O)C(N)=O (single isomer, unassigned) | 22000 nM | 3.4 nM | 10200 nM | 12.7 nM | 1700 | – |
| CSCCC(NC(=O)[C@H](CC(C)C)NC(=O)[C@H](Cc1c[nH]cn1)NC(=O)[C@H](Cc1ccccc1)NC(=O)C(CCSC)NC(=O)[C@@H](N)Cc1ccc(O)cc1)C(=O)N[C@@H](CC(=O)O)C(N)=O (stereo in doubt) [listing 1 of 2 here] | 3400 nM | 0.47 nM | 1900 nM | 0.28 nM | – | – |
| CSCCC(NC(=O)[C@H](CC(C)C)NC(=O)[C@H](Cc1c[nH]cn1)NC(=O)[C@H](Cc1ccccc1)NC(=O)C(CCSC)NC(=O)[C@@H](N)Cc1ccc(O)cc1)C(=O)N[C@@H](CC(=O)O)C(N)=O (stereo in doubt) [listing 2 of 2 here] | – | – | – | – | 12000 | – |
| CC(C)[C@H](NC(=O)[C@H](CC(=O)O)NC(=O)[C@H](Cc1ccccc1)NC(=O)[C@@H](C)NC(=O)[C@@H](N)Cc1ccc(O)cc1)C(=O)N[C@H](C(=O)NCC(N)=O)C(C)C (stereo in doubt; form 1) [DELTORPHIN C] | 2890 nM | – | – | – | – | – |
